The values that follow come from ChEMBL document CHEMBL1144485, “The synthesis and the in vitro cytotoxicity studies of bisnaphthalimidopropyl polyamine derivatives against colon cancer cells and parasite Leishmania infantum” (Bioorg Med Chem, 2007).

For assay [1], the system named is Caco-2. Put plainly: Cytotoxicity activity against Caco-2 cells after 24 by MTT assay. Format: cell-based. The following applies: Homo sapiens. A digest of the protocol: (§1)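 Caco-2 cells in Earle's MEM with 10% FCS, glutamine, non-essential amino acids, penicillin/streptomycin; seeded at 2 × 10^4 cells cm−2, 24 h before drug. Compounds (stock in 20% DMSO, diluted in medium) at 0.01–40 µM for 24 or 48 h, 37 °C. MTT 1 mg/ml in serum-free medium 4 h, DMSO solubilisation, A560. IC50 = 50% absorbance reduction vs control from fitted log line; six replicates, mean ± SD.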

The test system of assay [2] is Caco-2. In words: Cytotoxicity activity against Caco-2 cells after 48 by MTT assay. Format: cell-based. The following applies: Homo sapiens. A digest of the protocol: as §1
A further assay has as its system Leishmania infantum. Put plainly: Cytotoxicity activity against Leishmania infantum after 72 hrs by MTT assay. Format: functional, organism-based. A digest of the protocol: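 L. infantum promastigotes (clone MHOM/MA671TMA-P263), log phase (2-day culture), grown at 27 °C in RPMI with 10% heat-inactivated FBS, 2 mM glutamine, 20 mM Hepes, penicillin/streptomycin. 10^6/ml exposed to serial drug concentrations (0.30–100 µM) for 3 days, 27 °C. MTT 0.25 mg/ml final, 4 h, 27 °C; SDS/DMF pH 4.8 lysis 1 h at 37 °C, A550. Growth IC50 by linear regression; at least five assays, ± SD.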
For orientation: Formazan colour is commonly taken as a measure of viable cells.

In the case of `O=C1c2cccc3cccc(c23)C(=O)N1CCCNCCCCCCCCCCNCCCN1C(=O)c2cccc3cccc(c23)C1=O` [BNIPDADEC], the IC50 (commonly the point on the concentration scale where inhibition reaches its midpoint) in the assay with Caco-2 [1] was 770 nM; with Caco-2 [2], 360 nM.

For the molecule `O=C1c2cccc3cccc(c23)C(=O)N1CCCNCCCCCCCCNCCCN1C(=O)c2cccc3cccc(c23)C1=O` [BNIPDAOCT], the IC50 in the assay with Caco-2 [1] is 6200 nM; in the assay with Caco-2 [2], 3200 nM; in the assay on Leishmania infantum, 780 nM.

Regarding `O=C1c2cccc3cccc(c23)C(=O)N1CCCNCCNCCNCCCN1C(=O)c2cccc3cccc(c23)C1=O` [BNIPDETA], the half-maximal inhibitory concentration (IC50) was 21700 nM in the assay with Caco-2 [1], 22300 nM in the assay with Caco-2 [2] and 740 nM in the assay with Leishmania infantum.

On to `O=C1c2cccc3cccc(c23)C(=O)N1CCCNCCCCNCCCNCCCN1C(=O)c2cccc3cccc(c23)C1=O` [BNIPSPD], for which the concentration for half-maximal inhibition (IC50) stood at 470 nM with Caco-2 [1], 150 nM in the assay on Caco-2 [2] and 470 nM with Leishmania infantum.

Consider `O=C1c2cccc3cccc(c23)C(=O)N1CCCNCCCNCCCNCCCN1C(=O)c2cccc3cccc(c23)C1=O` [BNIPDPTA], for which the half-inhibitory concentration (IC50) was found to be 5140 nM in the assay on Caco-2 [1], 1540 nM in the assay on Caco-2 [2] and 1540 nM in the assay with Leishmania infantum.

As for `O=C1c2cccc3cccc(c23)C(=O)N1CCCNCCCCCCCCCNCCCN1C(=O)c2cccc3cccc(c23)C1=O` [BNIPDANON], the IC50 in the assay with Caco-2 [1] is 3600 nM; in the assay with Caco-2 [2], 670 nM; with Leishmania infantum it was 780 nM.
